# Test results reported in ChEMBL document CHEMBL1151957, “Design and synthesis of novel C14-hydroxyl substituted triptolide derivatives as potential selective antitumor agents” (J Med Chem, 2009).
# Calls of active or inactive are those of the source. The calls are words filed in the database; no cut-off is given here.
# What was measured:
# [1] = test system: MDR; assay: Cytotoxicity against multidrug-resistant human KB/VCR cells by SRB assay in presence of MDR reversing agent verapamil; type: functional, cell-based
# Summary of the method: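 KB/VCR cells exposed to test agents together with the MDR reversal agent verapamil. Growth inhibition was read by SRB assay after 72 h treatment; each point is the mean of three independent experiments.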
# [2] = test system: SK-OV-3; assay: Cytotoxicity against human SKOV3 cells by SRB assay; type: functional, cell-based
# Summary of the method: (§1)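 Cells grown in RPMI 1640 with 10% heat-inactivated FBS, 2 mmol/L glutamine, 10 mmol/L HEPES pH 7.4, 5% CO2, 37 °C; MCF-7/ADR also given 1 mmol/L pyruvate and 0.01 mg/mL insulin. Treated in triplicate with graded concentrations for 72 h at 37 °C, read by SRB. IC50 (50% growth inhibition vs control) by logit method; three independent experiments.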
# [3] = test system: MDA-MB-468; assay: Cytotoxicity against human MDA-MB-468 cells by SRB assay; type: functional, cell-based; summary of the method: as §1
# [4] = test system: PC-3; assay: Cytotoxicity against human PC3 cells by SRB assay; type: functional, cell-based; summary of the method: as §1
# [5] = test system: SGC-7901; assay: Antitumor activity against human SGC7901 cells xenografted in BALB/cA nu/nu mouse assessed as tumor growth inhibition at 4 mg/kg, po; type: functional; parameters: scale not given: the % may be the effect or the level left
# Summary of the method: (§2)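 Nude BALB/cA nu/nu mice, 4-5 weeks old, received 1 mm³ tumor fragments implanted sc into the right flank by trocar. At 100-200 mm³ they were randomized, six per group, and dosed po daily in vehicle; controls got vehicle alone. Calipers twice weekly; V = length×width²/2; RTV = Vt/V0; T/C (%) = mean RTV treated / mean RTV control ×100. Student t test.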
# [6] = test system: SK-OV-3; assay: Cytotoxicity against human SKOV3 cells after 72 hrs by […]; type: functional, cell-based; conditions: SK-OV-3, 72 h
# Summary of the method: (§3)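 Cells grown at 37 °C in 5% CO2 in RPMI 1640 with 10% heat-inactivated FBS, glutamine, antibiotics and HEPES; MCF-7 medium also had sodium pyruvate and insulin. Cells in 96-well plates were treated in triplicate with graded concentrations for 72 h at 37 °C. Read-out was MTT for leukemia lines and SRB for solid-tumor lines. IC50 was set relative to control by the logit method, as mean ± SD of three independent experiments.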
# [7] = test system: MDA-MB-231; assay: Cytotoxicity against human MDA-MB-231 cells after 72 hrs […]; type: functional, cell-based; conditions: MDA-MB-231, 72 h; summary of the method: as §3
# [8] = test system: MOLT-4; assay: Cytotoxicity against human MOLT4 cells after 72 hrs by MTT assay; type: functional, cell-based; conditions: MOLT-4, 72 h; summary of the method: as §3
# [9] = test system: SMMC-7721; assay: Cytotoxicity against human SMMC7721 cells after 72 hrs […]; type: functional, cell-based; conditions: SMMC-7721, 72 h; summary of the method: as §3
# [10] = Cytotoxicity against human 786-O cells after 72 hrs […]; type: functional, cell-based; conditions: 786-0, 72 h; summary of the method: as §3
# [11] = test system: Mus musculus; assay: Toxicity in BALB/cA nu/nu mouse assessed as change in body weight at 1 to 4 mg/kg, po; type: organism-based; parameters: dose 1-4 mg/kg, route oral; conditions: in vivo
# Summary of the method: (§4)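 Female-unspecified BALB/cA nu/nu mice, 4-5 weeks old, carried sc 1 mm³ tumor fragments in the right flank. At 100-200 mm³, mice were randomized six per group and given compound po daily in vehicle, with vehicle-only controls, over about 21 days. Endpoints were deaths, systemic toxicity, body weight, and gross anatomy of liver and kidney.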
# [12] = test system: A549; assay: Cytotoxicity against human A549 cells after 72 hrs by SRB assay; conditions: A549, 72 h
# [13] = test system: HCT-116; assay: Cytotoxicity against human HCT116 cells after 72 hrs […]; type: functional, cell-based; conditions: HCT-116, 72 h; summary of the method: as §3
# [14] = test system: PC-3; assay: Antitumor activity against human PC3 cells xenografted in BALB/cA nu/nu mouse assessed as tumor growth inhibition at 4 mg/kg, po measured on day 21 postinfection; type: functional, organism-based; parameters: dose 4 mg/kg; summary of the method: as §2
# [15] = Cytotoxicity against human Rh30 cells after 72 hrs by […]; type: functional, cell-based; conditions: SJRH30, 72 h; summary of the method: as §3
# [16] = test system: SMMC-7721; assay: Antitumor activity against human SMMC7721 cells xenografted in BALB/cA nu/nu mouse assessed as tumor growth inhibition at 1 to 4 mg/kg, po; type: functional, organism-based; summary of the method: as §2
# [17] = test system: KB; assay: Resistant factor, ratio of IC50 for multidrug-resistant human KB/VCR cells to IC50 for human KB cells; type: functional
# Summary of the method: (§5)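 Resistance factor is the IC50 in the MDR line divided by the IC50 in its parental line. Both come from 72 h growth-inhibition assays: MTT for the leukemia pair, SRB for the solid-tumor pairs.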
# [18] = test system: SK-OV-3; assay: Antitumor activity against human SKOV3 cells xenografted in BALB/cA nu/nu mouse assessed as tumor growth inhibition at 1 mg/kg, po relative to control; type: functional; summary of the method: as §2
# [19] = test system: MCF7; assay: Cytotoxicity against human MCF7 cells after 72 hrs […]; type: functional, cell-based; conditions: MCF7, 72 h; summary of the method: as §3
# [20] = test system: Mus musculus; assay: Toxicity in BALB/cA nu/nu mouse assessed as change in kidney gross anatomy at 1 to 4 mg/kg, po; type: organism-based; parameters: dose 1-4 mg/kg, route oral; conditions: in vivo; summary of the method: as §4
# [21] = test system: HeLa; assay: Cytotoxicity against human HeLa cells after 72 hrs […]; type: functional, cell-based; summary of the method: as §3
# [22] = test system: K562; assay: Cytotoxicity against human K562 cells after 72 hrs by MTT assay; type: functional, cell-based; conditions: K562, 72 h; summary of the method: as §3
# [23] = Cytotoxicity against multidrug-resistant human K562/A02 cells by MTT assay
# [24] = test system: U-251; assay: Cytotoxicity against human U251 cells after 72 hrs […]; type: functional, cell-based; conditions: U-251, 72 h; summary of the method: as §3
# [25] = test system: Mus musculus; assay: Systemic toxicity in BALB/cA nu/nu mouse at 1 to 4 mg/kg, po; type: organism-based; parameters: dose 1-4 mg/kg, route oral; conditions: in vivo; summary of the method: as §4
# [26] = test system: KB; assay: Cytotoxicity against human KB cells after 72 hrs […]; type: functional, cell-based; summary of the method: as §3
# [27] = test system: PC-3; assay: Antitumor activity against human PC3 cells xenografted in BALB/cA nu/nu mouse assessed as tumor growth inhibition at 2 mg/kg, po measured on day 21 postinfection; type: functional, organism-based; parameters: dose 2 mg/kg; summary of the method: as §2
# [28] = test system: Mus musculus; assay: Toxicity in BALB/cA nu/nu mouse assessed as mortality at 1 to 4 mg/kg, po; type: organism-based; parameters: dose 1-4 mg/kg, route oral; conditions: in vivo; summary of the method: as §4
# [29] = test system: HCT-15; assay: Cytotoxicity against human HCT15 cells after 72 hrs […]; type: functional, cell-based; conditions: HCT-15, 72 h; summary of the method: as §3
# [30] = test system: SK-OV-3; assay: Antitumor activity against human SKOV3 cells xenografted in BALB/cA nu/nu mouse assessed as tumor growth inhibition at 2 mg/kg, po measured on day 21 postinfection; type: functional; parameters: scale not given: the % may be the effect or the level left; summary of the method: as §2
# [31] = test system: DU-145; assay: Cytotoxicity against human DU145 cells after 72 hrs by […]; type: functional, cell-based; conditions: DU-145, 72 h; summary of the method: as §3
# [32] = test system: SK-OV-3; assay: Antitumor activity against human SKOV3 cells xenografted in BALB/cA nu/nu mouse assessed as tumor growth inhibition at 4 mg/kg, po measured on day 21 postinfection; type: functional; parameters: scale not given: the % may be the effect or the level left; summary of the method: as §2
# [33] = Cytotoxicity against human HO8910 cells after 72 hrs by […]; type: functional, cell-based; conditions: HO-8910, 72 h; summary of the method: as §3
# [34] = test system: Mus musculus; assay: Toxicity in BALB/cA nu/nu mouse assessed as change in liver gross anatomy at 1 to 4 mg/kg, po; type: organism-based; parameters: dose 1-4 mg/kg, route oral; conditions: in vivo; summary of the method: as §4
# [35] = Cytotoxicity against multidrug-resistant human MCF7/ADR cells by SRB assay; type: functional, cell-based; conditions: NCI/ADR-RES; summary of the method: as §1
# [36] = test system: Bel-7402; assay: Cytotoxicity against human Bel7402 cells after 72 hrs by […]; type: functional, cell-based; conditions: Bel-7402, 72 h; summary of the method: as §3
# [37] = Cytotoxicity against human SW1116 cells after 72 hrs by […]; type: functional, cell-based; conditions: SW 1116, 72 h; summary of the method: as §3
# [38] = test system: SGC-7901; assay: Cytotoxicity against human SGC7901 cells after 72 hrs by SRB assay; conditions: SGC-7901, 72 h
# [39] = test system: MDA-MB-468; assay: Antitumor activity against human MDA-MB-468 cells xenografted in BALB/cA nu/nu mouse assessed as tumor growth inhibition at 1 to 4 mg/kg, po; type: functional, organism-based; summary of the method: as §2
# [40] = test system: PC-3; assay: Cytotoxicity against human PC3 cells after 72 hrs by […]; type: functional, cell-based; conditions: PC-3, 72 h; summary of the method: as §3
# [41] = test system: MCF7; assay: Resistant factor, ratio of IC50 for multidrug-resistant human MCF7/ADR cells to IC50 for human MCF7 cells; type: functional; summary of the method: as §5
# [42] = test system: MKN-28; assay: Cytotoxicity against human MKN28 cells after 72 hrs […]; type: functional, cell-based; conditions: MKN-28, 72 h; summary of the method: as §3
# [43] = test system: K562; assay: Resistant factor, ratio of IC50 for multidrug-resistant human K562/A02 cells to IC50 for human K562 cells; type: functional; summary of the method: as §5
compound,measurement,setting,value
CC[C@]1(O)C[C@H]2CN(CCc3c([nH]c4ccccc34)[C@@](C(=O)OC)(c3cc4c(cc3OC)N(C=O)[C@H]3[C@@](O)(C(=O)OC)[C@H](OC(C)=O)[C@]5(CC)C=CCN6CC[C@]43[C@@H]65)C2)C1,Activity,[1],Active
CC(C)[C@]12O[C@H]1[C@@H]1O[C@]13[C@]1(O[C@H]1C[C@H]1C4=C(CC[C@@]13C)C(=O)OC4)[C@H]2O [EPITRIPTOIIDE],IC50,[2],790 nM
same,IC50,[3],1320 nM
same,IC50,[4],1600 nM
CC(C)[C@]12O[C@H]1[C@@H]1O[C@]13[C@]1(O[C@H]1C[C@H]1C4=C(CC[C@@]13C)C(=O)OC4)[C@]21CO1,Activity,[5],75%
same,Activity,[1],Active
same,IC50,[6],270 nM
same,IC50,[7],280 nM
same,IC50,[8],251 nM
same,IC50,[9],350 nM
same,IC50,[2],100 nM
same,IC50,[10],386 nM
same,Activity,[11],Non-toxic
same,IC50,[12],702 nM
same,IC50,[3],180 nM
same,IC50,[13],219 nM
same,Activity,[14],Active
same,IC50,[15],293 nM
same,Activity,[16],inactive
same,Ratio IC50,[17],0.77
same,T/C,[18],50.2%
same,IC50,[19],360 nM
same,Activity,[20],Non-toxic
same,IC50,[21],507 nM
same,IC50,[22],421 nM
same,IC50,[23],740 nM
same,IC50,[24],657 nM
same,Activity,[25],Non-toxic
same,IC50,[26],615 nM
same,Activity,[27],Active
same,Activity,[28],Non-toxic
same,IC50,[29],648 nM
same,Activity,[30],87.5%
same,IC50,[31],256 nM
same,Activity,[32],97.4%
same,IC50,[4],270 nM
same,IC50,[33],538 nM
same,Activity,[34],Non-toxic
same,IC50,[35],910 nM
same,IC50,[36],332 nM
same,IC50,[37],907 nM
same,IC50,[38],175 nM
same,Activity,[39],inactive
same,IC50,[40],637 nM
same,Ratio IC50,[41],2.53
same,IC50,[42],2540 nM
same,Ratio IC50,[43],1.76
CC(C)[C@]12O[C@H]1[C@@H]1O[C@]13[C@]1(O[C@H]1C[C@H]1C4=C(CC[C@@]13C)C(=O)OC4)[C@@H]2O [TRIPTOLIDE],IC50,[6],10 nM
same,IC50,[7],24 nM
same,IC50,[8],17 nM
same,IC50,[9],18 nM
same,IC50,[2],9 nM
same,IC50,[10],22 nM
same,IC50,[12],59 nM
same,IC50,[3],10 nM
same,IC50,[13],10 nM
same,IC50,[15],14 nM
same,IC50,[19],19 nM
same,IC50,[21],47 nM
same,IC50,[22],50 nM
same,IC50,[24],49 nM
same,IC50,[26],43 nM
same,IC50,[29],29 nM
same,IC50,[31],24 nM
same,IC50,[4],20 nM
same,IC50,[33],28 nM
same,IC50,[36],20 nM
same,IC50,[37],52 nM
same,IC50,[38],15 nM
same,IC50,[40],43 nM
same,IC50,[42],200 nM
CC(C)[C@]1(O)[C@H](Cl)[C@@H]2O[C@]23[C@]2(O[C@H]2C[C@H]2C4=C(CC[C@@]23C)C(=O)OC4)[C@]12CO2,IC50,[2],140 nM
same,IC50,[3],210 nM
same,IC50,[4],470 nM
